Measurements taken from ChEMBL document CHEMBL1145837, “Design and synthesis of 4,6-di-tert-butyl-2,3-dihydro-5-benzofuranols as a novel series of antiatherogenic antioxidants” (J Med Chem, 2003).

Legend:
[1] = organism: Oryctolagus cuniculus; assay: Inhibition of LDL oxidation induced by cupric ions (CuSO4) at 1 uM expressed as % control.; assay type: functional
Summary of the method: (§1)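 Rabbit LDL (d 1.019–1.063 g/mL, sequential ultracentrifugation) at 200 μg/mL with compound at stated concentration, oxidized by soybean lipoxygenase type-IS or CuSO4 at 37 °C for 24 h in CO2 incubator. Read-out: TBARS and LDL fluorescence by gel permeation chromatography (0.1 M NaCl, 0.05 M Tris pH 7.4); expressed as % of control; duplicate or more.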

[2] = organism: Oryctolagus cuniculus; assay: Inhibition of LDL oxidation induced by cupric ions (CuSO4) at 10 uM expressed as % control.; assay type: functional; summary of the method: as §1
[3] = biological target: T1, Seed linoleate 13S-lipoxygenase-1 (Glycine max) (UniProt P08170); assay: Inhibition of LDL oxidation induced by soybean lipoxygenase (SLO) at 0.5 uM expressed as % control.; assay type: functional; summary of the method: as §1
T1 sequence (whole entry): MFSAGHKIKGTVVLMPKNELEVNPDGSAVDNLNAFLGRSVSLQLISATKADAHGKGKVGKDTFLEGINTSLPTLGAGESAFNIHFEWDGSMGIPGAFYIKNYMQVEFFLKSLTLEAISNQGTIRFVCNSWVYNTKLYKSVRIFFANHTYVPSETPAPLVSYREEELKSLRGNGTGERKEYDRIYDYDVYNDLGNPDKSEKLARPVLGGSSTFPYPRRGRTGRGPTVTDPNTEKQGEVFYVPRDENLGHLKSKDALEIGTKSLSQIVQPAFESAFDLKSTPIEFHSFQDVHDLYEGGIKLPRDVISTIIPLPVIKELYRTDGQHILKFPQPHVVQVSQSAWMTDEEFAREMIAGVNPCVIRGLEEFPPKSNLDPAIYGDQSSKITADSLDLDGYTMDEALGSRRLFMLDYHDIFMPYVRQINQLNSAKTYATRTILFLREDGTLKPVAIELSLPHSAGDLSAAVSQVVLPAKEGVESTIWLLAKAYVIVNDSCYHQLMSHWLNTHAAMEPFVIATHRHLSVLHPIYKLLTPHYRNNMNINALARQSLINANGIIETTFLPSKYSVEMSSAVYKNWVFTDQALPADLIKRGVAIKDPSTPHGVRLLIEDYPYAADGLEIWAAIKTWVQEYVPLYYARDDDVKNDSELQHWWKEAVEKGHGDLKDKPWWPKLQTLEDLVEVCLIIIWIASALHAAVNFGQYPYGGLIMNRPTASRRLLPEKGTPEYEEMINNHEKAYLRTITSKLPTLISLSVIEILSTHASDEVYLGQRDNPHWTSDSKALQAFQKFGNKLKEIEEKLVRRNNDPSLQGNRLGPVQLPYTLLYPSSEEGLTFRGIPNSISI

[4] = biological target: T1, Seed linoleate 13S-lipoxygenase-1 (Glycine max); assay: Inhibition of LDL oxidation induced by soybean lipoxygenase (SLO) at 5 uM expressed as % control.; assay type: functional; summary of the method: as §1
[5] = Inhibition of MCLA chemiluminescence generated by autoxidation of linoleic acid
Summary of the method: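 Linoleic acid peroxyl radicals from autoxidation of 1 mM linoleic acid in 1-butanol with 10 μM MCLA, 10 min at 37 °C under air; quenching measured as change in MCLA chemiluminescence after compound addition; IC50 derived; duplicate or more.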

[6] = system: Oryctolagus cuniculus; assay: Distribution of compound into VLDL lipoprotein fraction of WHHL Rabbit's plasma after oral administration; assay type: ADME, organism-based; settings: in vivo
Summary of the method: (§2)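 WHHL rabbits given test compound orally (250 mg/kg) once daily for 9 days; at 24 h after final dose plasma lipoproteins isolated by Havel procedure, EtOAc-extracted, compound content per mg lipoprotein measured by reverse-phase HPLC. Mean ± range, n = 2.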

[7] = system: Oryctolagus cuniculus; assay: Distribution of compound into LDL lipoprotein fraction of WHHL Rabbit's plasma after oral administration; assay type: ADME, organism-based; settings: in vivo; summary of the method: as §2
[8] = system: Oryctolagus cuniculus; assay: Distribution of compound into HDL lipoprotein fraction of WHHL Rabbit's plasma after oral administration; ND means not detected; assay type: ADME, organism-based; settings: in vivo; summary of the method: as §2
[9] = system: Oryctolagus cuniculus; assay: Distribution of compound into HDL lipoprotein fraction of WHHL Rabbit's plasma after oral administration; assay type: ADME, organism-based; settings: in vivo; summary of the method: as §2

Row | Compound | LDL oxidation remaining, % of control [1] [%] | LDL oxidation remaining, % of control [2] [%] | LDL oxidation remaining, % of control [3] [%] | LDL oxidation remaining, % of control [4] [%] | IC50 [5] [µM] | VLDL [6] [µg/mg] | LDL [7] [µg/mg] | HDL [8] | HDL [9] [µg/mg]
1 | CC(C)(C)c1cc2c(c(C(C)(C)C)c1O)CC(Cc1ccccc1)(Cc1ccccc1)O2 | 93 | 11 | 63.5 | 3.6 | 10.6 |  |  |  | 
2 | CC(C)(C)c1cc2c(c(C(C)(C)C)c1O)CCO2 | 53 | 11 | 36 | 6.9 | 7.2 |  |  |  | 
3 | CC(C)(C)c1cc2c(c(C(C)(C)C)c1O)CC(C(C)(C)C)O2 (stereo unspecified) | 74 | 11 | 99 | 1.8 | 8.4 | 27.69 | 5.08 | Not detected | 
4 | CC1(C)Cc2c(cc(C(C)(C)C)c(O)c2C(C)(C)C)O1 | 56 | 10 | 39.8 | 1.8 | 6.7 |  |  |  | 
5 | CC(C)(C)c1cc2c(c(C(C)(C)C)c1O)CC1(CCCC1)O2 | 85 | 12 | 46.2 | 0.4 | 6.6 |  |  |  | 
6 | CC(C)(C)c1cc2c(c(C(C)(C)C)c1O)CC1(CCCCC1)O2 | 77 | 16 | 34.1 | 0 | 9.3 |  |  |  | 
7 | CC(C)(Sc1cc(C(C)(C)C)c(O)c(C(C)(C)C)c1)Sc1cc(C(C)(C)C)c(O)c(C(C)(C)C)c1 [PROBUCOL] | 87 | 28 | 73.9 | 14 | 165 | 5.48 | 2.57 |  | 0.44
8 | CCCC1(CCC)Cc2c(cc(C(C)(C)C)c(O)c2C(C)(C)C)O1 | 87 | 13 | 33.3 | 0 | 4 |  |  |  | 
9 | CC(C)CCC1(CCC(C)C)Cc2c(cc(C(C)(C)C)c(O)c2C(C)(C)C)O1 | 78 | 23 | 91.5 | 7.1 | 5.7 | 25.64 | 9.34 | Not detected | 
10 | CCCCCCCCC1(CCCCCCCC)Cc2c(cc(C(C)(C)C)c(O)c2C(C)(C)C)O1 | 85 | 72 | 89.8 | 11.3 | 5.6 | 1.16 | 0.36 | Not detected | 
11 | CCCCCC1(CCCCC)Cc2c(cc(C(C)(C)C)c(O)c2C(C)(C)C)O1 [BO-653] | 96 | 42 | 60.9 | 4.6 | 4.6 | 119.25 | 28.6 |  | 2.98
12 | CCC1(CC)Cc2c(cc(C(C)(C)C)c(O)c2C(C)(C)C)O1 | 77 | 10 | 9.4 | 1.3 | 4.3 |  |  |  | 
13 | CC(C)(C)c1cc2c(c(C(C)(C)C)c1O)CC1(CCOCC1)O2 | 87 | 22 | 71.8 | 4.7 | 8.2 |  |  |  | 
14 | CC(C)(C)c1cc2c(c(C(C)(C)C)c1O)CC1(CCCCCCC1)O2 | 92 | 22 | 97.2 | 9 | 9.4 |  |  |  | 
15 | CC(C)(C)c1cc2c(c(C(C)(C)C)c1O)CC1(CCCCCC1)O2 | 91 | 9 | 93.4 | 2.3 | 7.9 |  |  |  | 
16 | CCCCCCCC1(CCCCCCC)Cc2c(cc(C(C)(C)C)c(O)c2C(C)(C)C)O1 | 89 | 83 | 88.4 | 18.5 |  |  |  |  | 
17 | CCCCC1(CCCC)Cc2c(cc(C(C)(C)C)c(O)c2C(C)(C)C)O1 | 82 | 12 | 51.5 | 0.5 | 7.9 | 57.07 | 11.04 |  | 3.22
18 | CCCCCCC1(CCCCCC)Cc2c(cc(C(C)(C)C)c(O)c2C(C)(C)C)O1 | 86 | 23 | 75.5 | 2.7 |  |  |  |  | 
